Experimental data: article PMC9378630 (Chemmedchem, 2022)
“And” between values parts separate entries of the source, which are not always exact repeats. Equal entries are not always repeated. Where two headings read alike, the source gives them in different places.

Assays:
CatSper [1] = molecular target: T1, CatSper (Homo sapiens, UniProt Q7RTX7+Q86XQ3+Q8NEC5+Q96P56); test: Progesterone-induced calcium uptake; format: cell-based
[2] = AlamarBlue cytotoxicity assay in human sperm; format: cell-based; conditions: human, human sperm
Summary of the method: (§1)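 Sperm isolated by centrifugation: liquefied at 37 °C, HTF-washed twice, 800×g, resuspended in Low/Low (low pH/low K+) buffer. Mixed with test compound (2.2x in Low/Low). 8 half-log concentrations, 100 μM to 32 nM final, in duplicate. AlamarBlue at 37 °C, 560/590 nm fluorescence every 15 min over 3 h. IC50 from concentration-response fit.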

[3] = AlamarBlue cytotoxicity assay in IMR-90 fibroblasts; format: cell-based, human; conditions: human, IMR-90 lung fibroblast cells
Summary of the method: (§2)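 IMR-90 lung fibroblasts cultured 2 weeks in EMEM + 10% FBS, split 2–4 days before use, trypsin-EDTA detached and resuspended in culture medium. Added to test compound (2.2x in Low/Low buffer). 8 half-log concentrations, 100 μM to 32 nM final, in duplicate. AlamarBlue added, 37 °C, fluorescence 560/590 nm read every 30 min over 7 h. IC50 from concentration-response fit.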

human SLO3 and LRRC52 = molecular target: T2, human SLO3 and LRRC52 (Homo sapiens, UniProt A8MYU2); format: cell-based; conditions: for hSLO3 current in the presence of compound, % of control: 10 μM, +60 mV, n=5 cells, mean±SD in text; for inhibition at 10 µM: HEK293, read-out: Inhibition at 10 μM [%] hSlo3
T2 sequence (A8MYU2 1-1149): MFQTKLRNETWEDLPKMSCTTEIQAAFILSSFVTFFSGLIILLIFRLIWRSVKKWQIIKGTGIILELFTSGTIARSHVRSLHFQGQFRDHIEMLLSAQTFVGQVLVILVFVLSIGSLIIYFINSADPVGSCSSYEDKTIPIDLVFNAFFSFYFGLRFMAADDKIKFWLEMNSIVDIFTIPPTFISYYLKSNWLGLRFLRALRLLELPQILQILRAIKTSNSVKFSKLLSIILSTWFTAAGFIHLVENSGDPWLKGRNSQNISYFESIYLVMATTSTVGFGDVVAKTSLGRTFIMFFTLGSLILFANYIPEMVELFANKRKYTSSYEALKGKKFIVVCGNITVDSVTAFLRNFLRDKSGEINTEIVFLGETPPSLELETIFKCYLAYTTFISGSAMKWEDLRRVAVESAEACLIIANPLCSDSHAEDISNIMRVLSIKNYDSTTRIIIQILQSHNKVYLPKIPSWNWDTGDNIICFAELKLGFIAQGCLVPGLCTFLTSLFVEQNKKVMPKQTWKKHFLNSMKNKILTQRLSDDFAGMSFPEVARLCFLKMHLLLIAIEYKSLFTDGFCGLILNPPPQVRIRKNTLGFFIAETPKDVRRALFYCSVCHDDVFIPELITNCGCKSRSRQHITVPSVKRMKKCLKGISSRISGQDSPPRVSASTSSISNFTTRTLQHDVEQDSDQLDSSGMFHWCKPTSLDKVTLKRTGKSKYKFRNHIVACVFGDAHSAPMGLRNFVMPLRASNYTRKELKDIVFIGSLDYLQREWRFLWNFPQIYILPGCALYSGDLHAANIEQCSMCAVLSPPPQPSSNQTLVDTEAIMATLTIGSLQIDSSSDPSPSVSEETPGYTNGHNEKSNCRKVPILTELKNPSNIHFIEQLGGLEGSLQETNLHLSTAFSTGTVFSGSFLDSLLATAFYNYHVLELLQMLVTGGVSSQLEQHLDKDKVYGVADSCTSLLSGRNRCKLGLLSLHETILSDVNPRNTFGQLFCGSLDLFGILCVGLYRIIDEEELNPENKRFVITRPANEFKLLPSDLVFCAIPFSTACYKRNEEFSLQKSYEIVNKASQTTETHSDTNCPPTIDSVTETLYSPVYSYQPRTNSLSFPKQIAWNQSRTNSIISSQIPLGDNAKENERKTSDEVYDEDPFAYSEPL
T2 sequence (Q8N7C0 24-313 partner): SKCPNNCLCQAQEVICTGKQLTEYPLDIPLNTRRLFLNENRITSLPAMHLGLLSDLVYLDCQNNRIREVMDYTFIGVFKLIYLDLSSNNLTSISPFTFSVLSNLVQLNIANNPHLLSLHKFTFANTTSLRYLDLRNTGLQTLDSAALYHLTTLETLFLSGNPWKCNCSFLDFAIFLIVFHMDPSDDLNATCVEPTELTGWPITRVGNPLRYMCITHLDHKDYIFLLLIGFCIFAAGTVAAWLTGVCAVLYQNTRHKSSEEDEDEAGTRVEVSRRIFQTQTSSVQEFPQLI

hCav1.2 = hCav1.2 (Homo sapiens, UniProt Q13936); test: hCav1.2 FLIPR assay in stably expressing cell line; format: cell-based; conditions: read-out: Inhibition at 10 μM [%] hCav1.2
hNav1.5 = hNav1.5 (Homo sapiens, UniProt Q14524); test: hNav1.5 manual patch-clamp in CHO cells; format: cell-based; conditions: read-out: Inhibition at 10 μM [%] hNav1.5
hERG = hERG (Homo sapiens, UniProt Q12809); test: hERG manual patch-clamp in HEK293 cells; format: cell-based; conditions: HEK293 cells expressing hERG
CatSper [4] = molecular target: T1, CatSper; test: Whole cell patch clamp electrophysiology of ICatSper in human sperm; format: cell-based; conditions: for Inhibition (block) of the inward ICatSper: 10 μM compound, human sperm, CsDVF
Summary of the method: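 Swim-up sperm, seal at cytoplasmic droplet in HS buffer (pH 7.4), 12–18 MΩ pipettes with CsDVF internal. Break-in by 1 ms 450 mV pulses. Control current in CsDVF bath, then 10 μM compound for ~8–10 s. Ramp −80 to +80 mV from 0 mV every 3 s. Current density at ±80 mV, room temperature. Washout with CsDVF.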

human sperm [5] = test: CASA: PGE1-induced hyperactivated motility; format: cell-based; conditions: 100 nM compound, 100 nM PGE1, HAM measured after 4 h
IMR‐90 fibroblasts = test: AlamarBlue cytotoxicity assay in IMR-90 fibroblasts; format: cell-based, human; conditions: at concentrations fully inhibiting CatSper; AlamarBlue, 2 h
Summary of the method: as §2

human sperm [6] = test: Computer-aided sperm analysis; format: cell-based; conditions: 10 μM, 4 h incubation with human sperm
Summary of the method: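 Motile sperm selected by swim-up into bicarbonate-free HAM's-F10 (37 °C, 5% CO2, 1 h), ≥10×10^6 cells/mL. Incubated 4 h with increasing test compound concentrations. CASA at 37 °C gives total and progressive motility from VAP, VSL, VCL, LIN and STR, as % of population. ≥10 fields/≥200 cells. Mean±SEM of ≥3 experiments; one-way ANOVA with Dunnett's test.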

human sperm [7] = test: CASA: progesterone-induced hyperactivated motility; format: cell-based; conditions: 10 μM compound, 100 nM progesterone, HAM measured after 4 h
human sperm [8] = test: AlamarBlue cytotoxicity assay in human sperm; format: cell-based; conditions: human sperm and IMR‐90 fibroblasts
Summary of the method: as §1

CatSper [9] = molecular target: T1, CatSper; conditions: reported previously; cited from earlier work
[10] = read-out: Inhibition (block) of the inward ICatSper
[11] = read-out: Inhibition at 10 μM [%] CatSper

Sequence of hCav1.2 (Q13936 whole entry): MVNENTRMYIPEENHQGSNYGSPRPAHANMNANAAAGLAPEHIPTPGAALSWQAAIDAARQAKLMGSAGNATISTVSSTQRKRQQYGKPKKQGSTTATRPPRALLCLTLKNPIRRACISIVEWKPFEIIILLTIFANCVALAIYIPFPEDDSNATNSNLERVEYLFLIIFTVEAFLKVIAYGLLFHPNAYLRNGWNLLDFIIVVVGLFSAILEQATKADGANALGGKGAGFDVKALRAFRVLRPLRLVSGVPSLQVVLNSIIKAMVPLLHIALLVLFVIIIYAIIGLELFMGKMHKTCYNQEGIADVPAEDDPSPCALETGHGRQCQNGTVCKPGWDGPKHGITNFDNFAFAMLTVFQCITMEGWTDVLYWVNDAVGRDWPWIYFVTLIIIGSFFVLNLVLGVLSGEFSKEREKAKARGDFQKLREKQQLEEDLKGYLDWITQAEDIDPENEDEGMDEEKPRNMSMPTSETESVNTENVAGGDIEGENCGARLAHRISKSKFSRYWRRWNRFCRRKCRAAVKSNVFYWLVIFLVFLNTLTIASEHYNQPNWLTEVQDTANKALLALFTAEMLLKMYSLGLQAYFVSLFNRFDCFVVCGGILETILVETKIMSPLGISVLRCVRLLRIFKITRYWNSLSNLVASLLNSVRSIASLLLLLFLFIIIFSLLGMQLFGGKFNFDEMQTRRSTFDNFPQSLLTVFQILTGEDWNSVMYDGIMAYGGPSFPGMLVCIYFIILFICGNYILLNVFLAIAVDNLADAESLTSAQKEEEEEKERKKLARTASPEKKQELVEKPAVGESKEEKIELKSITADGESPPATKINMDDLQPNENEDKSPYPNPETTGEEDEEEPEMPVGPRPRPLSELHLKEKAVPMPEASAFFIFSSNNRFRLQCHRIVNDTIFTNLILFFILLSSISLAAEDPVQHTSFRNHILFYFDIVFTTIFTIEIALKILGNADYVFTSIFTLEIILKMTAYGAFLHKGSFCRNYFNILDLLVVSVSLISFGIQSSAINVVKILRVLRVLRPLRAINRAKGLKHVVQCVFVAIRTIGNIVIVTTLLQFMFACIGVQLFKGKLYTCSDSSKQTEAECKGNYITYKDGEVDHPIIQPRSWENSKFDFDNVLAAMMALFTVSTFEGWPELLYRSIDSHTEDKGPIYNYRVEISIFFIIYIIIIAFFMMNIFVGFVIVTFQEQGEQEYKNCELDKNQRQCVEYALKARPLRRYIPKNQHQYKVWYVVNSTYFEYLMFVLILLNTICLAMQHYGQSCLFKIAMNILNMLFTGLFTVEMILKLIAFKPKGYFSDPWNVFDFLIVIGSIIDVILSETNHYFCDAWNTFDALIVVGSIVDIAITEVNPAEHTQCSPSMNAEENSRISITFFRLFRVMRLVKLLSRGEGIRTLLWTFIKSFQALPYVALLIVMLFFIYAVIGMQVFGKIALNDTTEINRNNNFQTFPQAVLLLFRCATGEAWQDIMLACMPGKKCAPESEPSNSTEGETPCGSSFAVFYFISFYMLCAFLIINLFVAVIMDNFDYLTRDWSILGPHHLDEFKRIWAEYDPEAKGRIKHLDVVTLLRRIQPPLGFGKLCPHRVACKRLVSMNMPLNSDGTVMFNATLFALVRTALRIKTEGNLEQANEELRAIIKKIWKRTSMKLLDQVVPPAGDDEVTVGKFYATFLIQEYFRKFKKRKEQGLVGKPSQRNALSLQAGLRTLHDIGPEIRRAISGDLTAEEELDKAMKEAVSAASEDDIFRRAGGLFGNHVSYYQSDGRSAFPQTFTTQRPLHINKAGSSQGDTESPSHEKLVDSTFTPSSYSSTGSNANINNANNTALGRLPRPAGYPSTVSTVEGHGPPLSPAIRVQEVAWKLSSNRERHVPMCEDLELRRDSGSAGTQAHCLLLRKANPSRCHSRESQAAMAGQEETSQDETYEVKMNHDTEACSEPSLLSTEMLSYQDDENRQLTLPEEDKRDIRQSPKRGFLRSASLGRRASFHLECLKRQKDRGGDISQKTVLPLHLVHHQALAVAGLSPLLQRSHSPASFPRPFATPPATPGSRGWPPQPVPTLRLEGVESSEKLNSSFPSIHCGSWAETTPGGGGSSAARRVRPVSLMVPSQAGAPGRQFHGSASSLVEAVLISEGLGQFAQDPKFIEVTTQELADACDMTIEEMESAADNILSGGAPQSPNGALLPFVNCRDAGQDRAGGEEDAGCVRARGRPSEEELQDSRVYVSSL
Sequence of hNav1.5 (Q14524 whole entry): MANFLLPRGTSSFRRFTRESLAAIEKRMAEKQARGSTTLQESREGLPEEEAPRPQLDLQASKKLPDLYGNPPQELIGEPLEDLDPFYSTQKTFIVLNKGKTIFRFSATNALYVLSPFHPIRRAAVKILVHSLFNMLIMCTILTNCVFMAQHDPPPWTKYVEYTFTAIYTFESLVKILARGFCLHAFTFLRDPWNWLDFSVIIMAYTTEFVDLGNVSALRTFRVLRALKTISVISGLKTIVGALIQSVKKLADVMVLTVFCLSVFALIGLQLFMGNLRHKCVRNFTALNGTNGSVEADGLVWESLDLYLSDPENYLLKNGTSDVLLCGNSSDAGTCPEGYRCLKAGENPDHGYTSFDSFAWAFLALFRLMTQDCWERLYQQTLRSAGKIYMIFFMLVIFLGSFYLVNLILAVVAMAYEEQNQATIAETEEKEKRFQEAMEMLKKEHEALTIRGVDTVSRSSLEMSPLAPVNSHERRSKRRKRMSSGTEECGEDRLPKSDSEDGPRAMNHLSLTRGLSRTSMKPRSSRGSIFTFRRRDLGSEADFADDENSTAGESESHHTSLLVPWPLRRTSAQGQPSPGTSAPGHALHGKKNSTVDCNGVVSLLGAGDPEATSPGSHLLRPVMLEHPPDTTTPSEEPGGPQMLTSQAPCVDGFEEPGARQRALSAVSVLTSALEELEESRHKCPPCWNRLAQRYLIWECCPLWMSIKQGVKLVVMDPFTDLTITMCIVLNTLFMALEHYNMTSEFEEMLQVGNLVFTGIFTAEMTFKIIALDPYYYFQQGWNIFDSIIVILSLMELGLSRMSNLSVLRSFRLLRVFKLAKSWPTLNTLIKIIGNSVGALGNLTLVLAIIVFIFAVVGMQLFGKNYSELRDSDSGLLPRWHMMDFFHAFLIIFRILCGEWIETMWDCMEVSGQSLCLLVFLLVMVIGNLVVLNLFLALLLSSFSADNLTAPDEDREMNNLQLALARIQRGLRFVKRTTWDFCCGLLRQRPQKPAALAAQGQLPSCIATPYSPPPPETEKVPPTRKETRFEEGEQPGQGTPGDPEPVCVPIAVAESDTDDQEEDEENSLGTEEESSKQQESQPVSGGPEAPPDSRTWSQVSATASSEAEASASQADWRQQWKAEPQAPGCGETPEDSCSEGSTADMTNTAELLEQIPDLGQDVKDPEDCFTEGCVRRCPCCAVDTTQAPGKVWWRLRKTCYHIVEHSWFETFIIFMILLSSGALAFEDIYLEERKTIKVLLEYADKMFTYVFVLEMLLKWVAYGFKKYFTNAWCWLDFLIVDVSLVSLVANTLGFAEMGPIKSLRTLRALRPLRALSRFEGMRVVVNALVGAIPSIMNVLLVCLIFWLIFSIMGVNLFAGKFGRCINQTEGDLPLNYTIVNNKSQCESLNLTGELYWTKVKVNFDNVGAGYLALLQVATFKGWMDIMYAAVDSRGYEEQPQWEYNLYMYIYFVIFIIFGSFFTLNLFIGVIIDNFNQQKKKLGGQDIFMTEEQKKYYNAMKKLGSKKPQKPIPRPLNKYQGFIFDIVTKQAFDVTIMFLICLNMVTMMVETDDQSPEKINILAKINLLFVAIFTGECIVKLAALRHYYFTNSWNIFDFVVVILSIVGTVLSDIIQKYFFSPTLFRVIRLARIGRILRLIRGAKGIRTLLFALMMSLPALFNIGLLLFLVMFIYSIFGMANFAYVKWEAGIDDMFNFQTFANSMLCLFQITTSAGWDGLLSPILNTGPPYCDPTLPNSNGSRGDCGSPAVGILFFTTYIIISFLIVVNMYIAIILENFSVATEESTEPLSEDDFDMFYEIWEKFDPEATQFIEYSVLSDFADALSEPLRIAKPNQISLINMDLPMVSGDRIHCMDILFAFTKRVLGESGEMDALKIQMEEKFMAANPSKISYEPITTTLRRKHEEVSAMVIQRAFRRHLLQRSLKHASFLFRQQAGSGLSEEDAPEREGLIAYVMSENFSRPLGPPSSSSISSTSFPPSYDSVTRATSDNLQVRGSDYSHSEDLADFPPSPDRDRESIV

IC50 (CatSper [1]) [µM]	hSLO3 current in the presence of compound, % of control (human SLO3 and LRRC52)	inhibition at 10 µM (CatSper [4]; [10]) [%]	inhibition at 10 µM (CatSper [4]; [11]) [%]	SMILES	IC50 at 3 h [2] [µM]	IC50 at 7 h [3] [µM]	inhibition at 10 µM (hCav1.2) [%]	inhibition at 10 µM (hNav1.5) [%]	other results
4.9 ± 0.6		84	83	O=C(Nc1cccc(C(F)(F)F)c1)N1CCN(c2cccc(C(F)(F)F)c2)CC1 [4 a, N ,4‐Bis(3‐(trifluoromethyl)phenyl)piperazine‐1‐carboxamide]	> 100	> 100	65	95	Progressive motility (CASA) (human sperm [6]): substantially reduced; Total motility (CASA) (human sperm [6]): substantially reduced; Reduction of progesterone-induced HAM (human sperm [7]): statistically significant; hSLO3 current in the presence of compound, % of control (human SLO3 and LRRC52; 10 µM): 24.6±9.1 % of control and 25 % of control; inhibition at 10 µM (human SLO3 and LRRC52): 75%
3.4 ± 0.4	83.2±7.8 % of control	47		N=c1n(CCN2CCCCC2)c2ccccc2n1CC(O)c1cccc(Br)c1 (stereo not drawn) [5 f, 1‐(3‐Bromophenyl)‐2‐(2‐imino‐3‐(2‐(piperidin‐1‐yl)ethyl)‐2,3‐dihydro‐1H‐benzo[d]imidazol‐1‐yl)ethan‐1‐ol]	> 100	83 ± 14			Reversibility of ICatSper block on washout (CatSper [4]; washed out with CsDVF after 10 μM compound): apparent irreversible loss of channel function; Progressive motility (CASA) (human sperm [6]): substantially reduced; Total motility (CASA) (human sperm [6]): substantially reduced
5.4 ± 0.4				CN1CCCC(n2nc(Cc3ccc(Cl)cc3)c3ccccc3c2=O)CC1 (stereo not drawn) [6 a, azelastine, reference compound]					
8.3 ± 1.1	66.3±8.5 % of control		100	O=c1c2ccccc2c(Cc2ccc(Cl)cc2)nn1C1CCCNCC1 (stereo not drawn) [6 b, 2‐(Azepan‐4‐yl)‐4‐(4‐chlorobenzyl)phthalazin‐1(2H)‐one]	84 ± 10	68 ± 5			Inhibition (block) of the inward ICatSper (CatSper [4]): near complete inhibition; Reduction of progesterone-induced HAM (human sperm [7]): statistically significant; Effect on IMR‐90 viability (IMR‐90 fibroblasts): reduce viability slightly
20 ± 1		89		CCN(CC)CCNC(=O)C1CCN(c2ccc3nnc(-c4cccc(C)c4)n3n2)CC1 [7 a, N ‐(2‐(Diethylamino)ethyl)‐1‐(3‐(m–tolyl)‐[1,2,4]triazolo[4,3‐b]pyridazin‐6‐yl)piperidine‐4‐carboxamide]	> 100	> 100	-9		Progressive motility (CASA) (human sperm [6]): substantially reduced; Total motility (CASA) (human sperm [6]): substantially reduced; Reduction of progesterone-induced HAM (human sperm [7]): statistically significant; hSLO3 current in the presence of compound, % of control (human SLO3 and LRRC52; 10 µM): 37.5±5.6 % of control and 38 % of control

Continued, molecule first:

SMILES	IC50 (CatSper [1]) [µM]	hSLO3 current in the presence of compound, % of control (human SLO3 and LRRC52)	inhibition at 10 µM (CatSper [4]; [10]) [%]	inhibition at 10 µM (CatSper [4]; [11]) [%]	IC50 at 3 h [2] [µM]	IC50 at 7 h [3] [µM]	inhibition at 10 µM (hCav1.2) [%]	inhibition at 10 µM (hNav1.5) [%]	other results
NC(N)=NC(=O)c1nc(Cl)c(N2CCCCCC2)nc1N [1 a, 3‐Amino‐5‐(azepan‐1‐yl)‐6‐chloro‐N‐(diaminomethylene)pyrazine‐2‐carboxamide]	5.4 ± 0.6	101.5±6.4 % of control			> 100	> 100	4	68	inhibition at 10 µM (human SLO3 and LRRC52): -2%; inhibition at 10 µM (hERG): 92%
N=C(N)NC(=O)c1nc(Cl)c(N)nc1N [1 d, amiloride, reference compound]	> 100								
OC1(c2ccc(Cl)cc2)CCN(Cc2c[nH]c3ccccc23)CC1 [2 a, 4‐(4‐Chlorophenyl)‐1‐(1H‐indol‐3‐ylmethyl)‐4‐piperidinol]	7.5 ± 1.3		65	73	> 100	> 100	39	77	Inhibition of PGE1-induced HAM (human sperm [5]): greatly reduced HAM; Effect on IMR‐90 viability (IMR‐90 fibroblasts): reduce viability slightly; inhibition at 10 µM (hERG): 100%
c1ccc(CN2CCC(c3c[nH]c4ccccc34)CC2)cc1 [2 l, 3‐(1‐benzylpiperidin‐4‐yl)‐1H‐indole]	> 100								
Cc1cc(C)c2nc(C)cc(NCCc3ccccc3)c2c1 [3 a, 2,6,8‐Trimethyl‐N‐(2‐phenylethyl)‐4‐quinolinamine]	3.6 ± 0.6	58.5±12.5 % of control		96	> 100	96 ± 5	10	94	Inhibition (block) of the inward ICatSper (CatSper [4]): near complete inhibition; inhibition at 10 µM (human SLO3 and LRRC52): 42%; inhibition at 10 µM (hERG): 100%
COCC(=O)O[C@]1(CCN(C)CCCc2nc3ccccc3[nH]2)CCc2cc(F)ccc2[C@@H]1C(C)C [Mibefradil, reference compound]					25 ± 2	22 ± 1			Separation between potencies for blocking calcium influx and cytotoxicity (human sperm [8]): low separation; Reversibility of CatSper block (CatSper [9]): irreversible loss of channel function
